For one data set, the target named is BRK (Homo sapiens, UniProt Q13882). The experiment in a line: BRK biochemical inhibitory assay. The following applies: for inhibition at 2 µM: read-out: % BRK Inhibition. In short, it runs like this: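 Human BRK kinase pre-incubated with test compound for 10 min, then substrate and ATP mix added. Kinase reaction run 1 h. ADP-Glo reagent added for 40 min, then kinase detection reagent for 45 min. Luminescence read. Single-point screens run at 2 μM and at 0.2 μM test compound, given as % BRK inhibition.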
Chain of BRK (Q13882 whole entry): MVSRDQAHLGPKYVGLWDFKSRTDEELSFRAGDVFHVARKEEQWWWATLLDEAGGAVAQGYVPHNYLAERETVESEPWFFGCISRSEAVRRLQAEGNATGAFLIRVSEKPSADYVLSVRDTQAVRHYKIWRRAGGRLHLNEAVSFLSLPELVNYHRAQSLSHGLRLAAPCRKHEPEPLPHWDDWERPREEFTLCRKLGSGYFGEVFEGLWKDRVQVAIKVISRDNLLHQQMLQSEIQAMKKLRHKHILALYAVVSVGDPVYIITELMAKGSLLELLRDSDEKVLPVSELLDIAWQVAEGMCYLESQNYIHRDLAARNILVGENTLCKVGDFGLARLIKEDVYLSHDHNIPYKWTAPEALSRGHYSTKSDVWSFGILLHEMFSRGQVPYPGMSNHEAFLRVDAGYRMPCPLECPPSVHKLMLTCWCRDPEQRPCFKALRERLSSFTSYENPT

Another data set deals with MDA.MB.231 cell line. The experiment in a line: MTT cytotoxicity / cell viability assay. The class given is cell-based.
Another data set deals with BT-20 cells. As to the kind of experiment: Colony formation assay. The following applies: varying concentrations. In kind it is cell-based.
The next data set deals with HCC1806 cells. The experiment in a line: Colony formation assay. In kind it is cell-based. The following applies: single concentration of 10 μM.
Another data set concerns MDA.MB.231 cells. The experiment in a line: Colony formation assay. In kind it is cell-based. The conditions noted are these: varying concentrations.
Data set [1] has as its system AKT phosphorylation in BT-20 cells. As to the kind of experiment: Western blot of AKT phosphorylation. The following applies: vs control, preliminary western blot (Figure S3). The class given is cell-based.

Read-outs that look alike come from different tables or passages of the source.

As for `Oc1cccc(-c2cncc(Cl)n2)c1` [Compound 26, 3-(6-chloropyrazin-2-yl)phenol], on BRK, the inhibition at 2 µM came to 29.6 ± 22.9%.
Turning to `Oc1cccc(Nc2ncnc3cc(Br)ccc23)c1` [Compound 35, 3-((7-bromoquinazolin-4-yl)amino)phenol], the inhibition at 2 µM on BRK worked out at 76.1 ± 7.3%.
On to `Oc1cccc(-c2cnc3ccccc3n2)c1` [Compound 32, 3-(quinoxalin-2-yl)phenol], for which the inhibition at 2 µM on BRK turned out to be 48.9 ± 8.9%.
For the molecule `Oc1cccc(Nc2ccnc3[nH]c4ccccc4c23)c1` [Compound 4f, tilfrinib], the “Cellular assay MDA.MB.231 % Inhibition 10 μM” value in the data set with MDA.MB.231 cell line (MTT, 10 μM, 72h treatment) was 31.40%. Besides, in the data set on MDA.MB.231 cell line (viability studies, in words), the “cytotoxicity in viability studies” value is recorded as “minimal cytotoxicity”. For the same molecule, the colony formation result in the data set with BT-20 cells, in the data set on HCC1806 cells and in the data set with MDA.MB.231 cells was “reduce the colony formation” throughout. Also, on BRK (0.2 μM, ADP-Glo (Table 3)), the “Biochemical assay % Inhibition 0.2 μM” value turned out to be 86%. Moreover, the “Biochemical assay % Inhibition 2 μM” value on BRK (2 μM, ADP-Glo (Table 3)) was 100%. Also, the 50% inhibitory concentration (IC50) on BRK (read-out: BRK IC50, enzymatic inhibition) was 25 nM; at BRK (read-out: Biochemical assay IC50, ADP-Glo (Table 3)) it was 25.7 ± 5.05 nM. Besides, the “% BRK Inhibition” value at BRK (single point, 2 μM, ADP-Glo, pyrimido-indole derivatives (Table 1)) is 100.0 ± 7.8%. In addition, in data set [1], the AKT phosphorylation result is “increase in AKT phosphorylation”.

Usually inhibition stands for the change of the read-out against control, counted positive when it falls. Usually IC50 stands for the point on the concentration scale where inhibition reaches its midpoint.

The values are drawn from publication PMC12574688 (European journal of medicinal chemistry, 2025).
